Data from ChEMBL document CHEMBL1137457, “5'-O-masked 2'-deoxyadenosine analogues as lead compounds for hepatitis C virus (HCV) therapeutic agents” (Bioorg Med Chem, 2007).

Key:
[1] = tested on: Hepatitis C virus; experiment: Inhibition of HCV replication in Huh7 cells after 48 hrs by luciferase assay; assay type: functional, organism-based, Hepacivirus hominis; conditions: Huh-7, 48 h
Procedure, shortened: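 HCV subgenomic replicon cells carrying luciferase reporter; replicon inhibition read by luciferase after two-day incubation with compound; EC50 averaged from at least three independent experiments.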

[2] = Antiviral index, ratio of CC50 for Huh7 cells to EC50 for HCV replication; assay type: functional, Huh-7
Procedure, shortened: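 Antiviral index calculated as 50% toxic dose (XTT, replicon cells) divided by 50% effective dose (luciferase replicon read-out after two days); from at least three independent experiments.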

[3] = Cytotoxicity against Huh7 cells by XTT assay; assay type: cell-based; conditions: human, huh-7
Procedure, shortened: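 Cytotoxicity in the replicon-bearing cells measured by XTT tetrazolium assay per manufacturer's protocol; CC50 averaged from at least three independent experiments.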

Structure (SMILES)	EC50 [1] [µM]	Ratio CC50/EC50 [2]	CC50 [3] [µM]
O[C@H]1C[C@H](n2cnc3c(Cl)ncnc32)O[C@@H]1COCc1ccccc1	17.7	10.1	178
CN(C)c1ncnc2c1ncn2[C@H]1C[C@H](O)[C@@H](COC(=O)c2ccccc2)O1	22.3	>9	> 200
CSc1ncnc2c1ncn2[C@H]1C[C@H](O)[C@@H](COC(=O)c2ccccc2)O1	> 100		
O=C(OC[C@@H]1C[C@@H](O)[C@H](n2cnc3c(Cl)ncnc32)O1)c1ccccc1	38.1	1.9	70.5
CC(C)(C)C(=O)OC[C@H]1O[C@@H](n2cnc3c(Cl)ncnc32)C[C@@H]1O	28	6.3	177
COc1ccc(C(=O)OC[C@H]2O[C@@H](n3cnc4c(Cl)ncnc43)C[C@@H]2O)cc1	8.4	9.1	76.4
Cc1cc(C)c(C(=O)OC[C@H]2O[C@@H](n3cnc4c(Cl)ncnc43)C[C@@H]2O)c(C)c1	> 50	<1.8	91
O=C(OC[C@H]1C[C@@H](n2cnc3c(Cl)ncnc32)[C@@H]1CO)c1ccccc1	6.4	3.1	20
O=C(OC[C@H]1O[C@@H](n2cnc3c(Cl)ncnc32)[C@H](O)[C@@H]1O)c1ccccc1	41	2.4	97.3
O=C(OC[C@H]1O[C@@H](n2cnc3c(Cl)ncnc32)C[C@@H]1O)c1ccccc1	6.1	18.2	111
OC[C@H]1O[C@@H](n2cnc3c(Cl)ncnc32)C[C@@H]1O	47.2	3.7	173
OC[C@@H]1C[C@@H](O)[C@H](n2cnc3c(Cl)ncnc32)O1	64.1	>3.1	> 200
OCC(CO)CCn1cnc2c(Cl)ncnc21	80.8	>2.5	> 200
Nc1ncnc2c1ncn2[C@H]1C[C@H](O)[C@@H](COC(=O)c2ccccc2)O1	105	>1.9	> 200
O=C(OC[C@H]1O[C@@H](n2cnc3c(O)ncnc32)C[C@@H]1O)c1ccccc1	> 100		
OC[C@H]1C[C@@H](n2cnc3c(Cl)ncnc32)[C@@H]1CO	46.1	4.3	> 200
O=C(OCC(CO)CCn1cnc2c(Cl)ncnc21)c1ccccc1 (configuration not stated)	13.3	8.1	108
CCCC(=O)OC[C@H]1O[C@@H](n2cnc3c(Cl)ncnc32)C[C@@H]1O	30.3	>6.6	> 200
C=CCOC[C@H]1O[C@@H](n2cnc3c(Cl)ncnc32)C[C@@H]1O	24.5	5.7	140
OC[C@H]1O[C@@H](n2cnc3c(Cl)ncnc32)[C@H](O)[C@@H]1O	31	>6.5	> 200
O=S(=O)(OC[C@H]1O[C@@H](n2cnc3c(Cl)ncnc32)C[C@@H]1O)c1ccccc1	28.8	5.1	146
NC(=O)c1ncn([C@@H]2O[C@H](CO)[C@@H](O)[C@H]2O)n1 [RIBAVIRIN]	54.8	>3.7	> 200
